Assay results taken from ChEMBL document CHEMBL2203113, “Discovery of 2-(2-oxo-1-phenyl-5-pyridin-2-yl-1,2-dihydropyridin-3-yl)benzonitrile (perampanel): a novel, noncompetitive α-amino-3-hydroxy-5-methyl-4-isoxazolepropanoic acid (AMPA) receptor antagonist” (J Med Chem, 2012).

Columns and labels:
[1] = Antagonist activity at AMPA receptor in E18 rat cerebral cortical neurons assessed as inhibition of AMPA-induced intracellular Ca2+ response by fura-2 AM dye based fluorimetry; assay type: functional, cell-based
[2] = test system: Mus musculus; experiment: Anticonvulsant activity in po dosed ddY mouse AMPA-induced seizure model; assay type: functional; details: read-out: MED
Method in brief: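 Male 5-week-old ddY mice given compound orally as a 0.5% MC suspension 1 h before challenge. Clonic seizures induced by intracerebroventricular AMPA infusion at 2 nmol/5 μL/min; latency to clonic seizure recorded. MED taken as lowest dose giving statistically significant prolongation of latency.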

[3] = Half life in healthy human; assay type: ADME, organism-based; details: in vivo
[4] = test system: Mus musculus; experiment: Anticonvulsant activity in ICR mouse pentylenetetrazole-induced seizure model at 0.75 to 3 mg/kg, po after 30 mins; assay type: functional; details: 0.5 h, dose mg/kg 0.75-3
[5] = test system: Mus musculus; experiment: Anticonvulsant activity in ddY mouse MES-induced seizure model 0.75 to 2.12 mg/kg, po after 1hr; assay type: functional; details: dose mg/kg 0.75-2.12
[6] = test system: Mus musculus; experiment: Anticonvulsant activity in DBA/2J mouse audinogenic seizure model at 0.3 to 3 mg/kg, po after 1 hr; assay type: functional; details: dose mg/kg 0.3-3
[7] = test system: Nucleic Acid; experiment: Ratio of drug level in CSF to fraction unbound in plasma in ddY mouse at 0.5 mg/kg, ip after 20 mins; assay type: ADME, organism-based, Rattus norvegicus; set-up: dose 0.5 mg/kg, route intraperitoneal; details: in vivo
Method in brief: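 Male ddY mice were dosed ip. CSF was taken by cisternal puncture and processed like plasma: deproteinized with methanol/60% perchloric solution (500:1 v/v), then analysed by HPLC with fluorescence detection. The ratio is CSF concentration over unbound plasma concentration. Each value is the mean of two or three animals.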

[8] = Ratio of drug level in brain to plasma in Sprague-Dawley rat at 10 mg/kg, po after 30 mins; assay type: ADME, organism-based; set-up: dose 10 mg/kg, route oral; details: brain and plasma, read-out: BPR
Method in brief: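 Male Sprague–Dawley rats were dosed orally. Brain was homogenized in two volumes of water. Brain homogenate and plasma were deproteinized with methanol/60% perchloric solution (500:1 v/v) and quantified by HPLC with fluorescence detection. The ratio is brain over plasma concentration, each value the mean of two or three animals.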

[9] = Ratio of drug level in brain to plasma in ddY mouse at 3 mg/kg, po after 60 mins; assay type: ADME, organism-based; set-up: dose 3 mg/kg, route oral; details: brain and plasma, read-out: BPR
Method in brief: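 Male ddY mice dosed orally at 3 mg/kg; brain and plasma taken at 60 min. Brain homogenized in two volumes of water, then processed like plasma (methanol/perchloric deproteinization, HPLC with fluorescence). Ratio is the mean of two or three animals.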

[10] = Oral bioavailability in Sprague-Dawley rat at 1 mg/kg; assay type: ADME, organism-based; details: in vivo
Method in brief: (§1)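 Fasted male Sprague-Dawley rats, single 1 mg/kg dose iv or po, n = 3 per route. Blood drawn at set time points; plasma deproteinized with methanol/60% perchloric solution (500:1 v/v) and assayed by HPLC with fluorescence. Parameters from mean plasma concentrations of three animals by model-independent analysis; F = AUC(0-inf) oral/iv ratio.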

[11] = test system: Rattus norvegicus; experiment: AUC in Sprague-Dawley rat at 1 mg/kg, po; assay type: ADME, organism-based, Plasma; set-up: dose 1 mg/kg, route oral; details: in vivo; method in brief: as §1
[12] = Cmax in Sprague-Dawley rat at 1 mg/kg, po; assay type: ADME, organism-based; set-up: dose 1 mg/kg, route oral; details: in vivo; method in brief: as §1
[13] = Tmax in Sprague-Dawley rat at 1 mg/kg, po; assay type: ADME, organism-based; set-up: dose 1 mg/kg, route oral; details: in vivo; method in brief: as §1
[14] = Half life in Sprague-Dawley rat at 1 mg/kg, iv; assay type: ADME, organism-based; set-up: dose 1 mg/kg, route intravenous; details: in vivo; method in brief: as §1
[15] = test system: Rattus norvegicus; experiment: AUC in Sprague-Dawley rat at 1 mg/kg, iv; assay type: ADME, organism-based, Plasma; set-up: dose 1 mg/kg, route intravenous; details: in vivo; method in brief: as §1
[16] = Volume of distribution at steady state in Sprague-Dawley rat at 1 mg/kg, iv; assay type: ADME, organism-based; set-up: dose 1 mg/kg, route intravenous; details: in vivo, read-out: Vdss; method in brief: as §1
[17] = Plasma clearance in Sprague-Dawley rat at 1 mg/kg, iv; assay type: ADME, organism-based; set-up: dose 1 mg/kg, route intravenous; method in brief: as §1

Structure (SMILES) | IC50 [1] [nM] | further results
O=c1c(-c2ccsc2)cc(-c2ccccn2)cn1-c1cccnc1 | 780 | –
O=c1c(-c2ccccc2Cl)cc(-c2ccccn2)cn1-c1cccnc1 | 400 | minimal effective dose [2]: 25 mg/kg
N#Cc1sccc1-c1cc(-c2ccccn2)cn(-c2cccnc2)c1=O | 180 | minimal effective dose [2]: 25 mg/kg
O=c1c(-c2ccccc2C(F)(F)F)cc(-c2ccccn2)cn1-c1cccnc1 | 2100 | –
O=c1c(-c2cccnc2F)cc(-c2ccccn2)cn1-c1cccnc1 | 1450 | minimal effective dose [2]: 10 mg/kg
N#Cc1ccccc1-c1cc(-c2cccnc2)cn(-c2ccccc2)c1=O | 4020 | –
N#Cc1ccccc1-c1cc(-c2ccncc2)cn(-c2ccccc2)c1=O | 5530 | –
N#Cc1ccccc1-c1cc(-c2ccccc2)cn(-c2ccccc2)c1=O | 330 | minimal effective dose [2]: 25 mg/kg
N#Cc1ccccc1-c1cc(-c2ccccc2F)cn(-c2ccccc2)c1=O | 200 | –
N#Cc1ccccc1-c1cc(-c2cccs2)cn(-c2ccccc2)c1=O | 100 | –
N#Cc1ccccc1-c1cc(-c2ccccc2C#N)c(=O)n(-c2ccccc2)c1 | 8430 | –
COc1ccccc1-c1cc(-c2ccccc2C#N)c(=O)n(-c2ccccc2)c1 | 740 | –
N#Cc1ccccc1-c1cc(-c2ccsc2)cn(-c2ccccc2)c1=O | 140 | –
COc1cccc(-n2cc(-c3ccccn3)cc(-c3ccccc3C#N)c2=O)c1 | 250 | –
COc1ccccc1-n1cc(-c2ccccn2)cc(-c2ccccc2C#N)c1=O | 150 | –
COc1ccc(-n2cc(-c3ccccn3)cc(-c3ccccc3C#N)c2=O)cc1 | 440 | –
N#Cc1ccccc1-c1cc(-c2ccccn2)cn(-c2ccc(F)nc2)c1=O | 500 | –
N#Cc1ccccc1-c1cc(-c2ccccn2)cn(-c2ccccc2C#N)c1=O | > 15000 | –
N#Cc1ccc(-n2cc(-c3ccccn3)cc(-c3ccccc3C#N)c2=O)cc1 | 520 | –
COc1ccc(-n2cc(-c3ccccn3)cc(-c3ccccc3C#N)c2=O)cn1 | 620 | –
O=C1COC(c2ccccc2)=NN1c1ccccc1 | 9170 | –
O=C1COC(c2ccccc2)=NN1Cc1ccccc1 | 33700 | –

Structure (SMILES) | IC50 [1] [nM] | further results
O=C1COC(c2ccccc2)=NN1C1CCCCC1 | > 150000 | –
O=C1COC(C2CCCCC2)=NN1c1ccccc1 | > 150000 | –
CCCC1=NN(c2ccccc2)C(=O)CO1 | > 150000 | –
O=C1COC(Cc2ccccc2)=NN1c1ccccc1 | > 150000 | –
O=C1CCC(c2ccccc2)=NN1c1ccccc1 | 28100 | –
O=c1ccc(-c2ccccc2)cn1-c1ccccc1 | 69500 | –
O=c1[nH]cc(-c2ccccc2)cc1-c1ccccc1 | 57700 | –
O=c1c(-c2ccccc2)cc(-c2ccccc2)cn1-c1ccccc1 | 1080 | –
O=c1c(-c2ccccc2)cc(-c2ccccn2)cn1-c1ccccc1 | 320 | –
O=c1c(-c2ccccc2)cc(-c2ccccn2)cn1-c1cccnc1 | 440 | –
N#Cc1cccc(-c2cc(-c3ccccn3)cn(-c3ccccc3)c2=O)c1 | 7260 | –
N#Cc1ccc(-c2cc(-c3ccccn3)cn(-c3ccccc3)c2=O)cc1 | 28700 | –
O=c1c(-c2ccccc2F)cc(-c2ccccn2)cn1-c1ccccc1 | 200 | –
O=c1c(-c2ccccc2Cl)cc(-c2ccccn2)cn1-c1ccccc1 | 100 | –
Cc1ccccc1-c1cc(-c2ccccn2)cn(-c2ccccc2)c1=O | 400 | –
COc1ccccc1-c1cc(-c2ccccn2)cn(-c2ccccc2)c1=O | 1420 | –
O=c1c(-c2cccnc2F)cc(-c2ccccn2)cn1-c1ccccc1 | 370 | minimal effective dose [2]: 5 mg/kg
O=c1c(-c2cccnc2Cl)cc(-c2ccccn2)cn1-c1ccccc1 | 680 | –
N#Cc1ncccc1-c1cc(-c2ccccn2)cn(-c2ccccc2)c1=O | 200 | minimal effective dose [2]: 5 mg/kg
N#Cc1ccccc1-c1cc(-c2ccccn2)cn(-c2cccnc2)c1=O | 210 | minimal effective dose [2]: 10 mg/kg
N#Cc1ccccc1-c1cc(-c2ccccn2)cn(-c2ccccc2)c1=O [PERAMPANEL] | 60 | half-life [3]: 70 h; ED50 [4]: 0.94 mg/kg; ED50 [5]: 1.6 mg/kg; ED50 [6]: 0.47 mg/kg; Ratio [7]: 1.14; Kp at 0.5 h [8]: 1.14; Kp at 1 h [9]: 1.06; bioavailability [10]: 64.3%; AUC [11]: 0.36 µg/mL/h; Cmax [12]: 170 ng/mL; Tmax [13]: 0.5 h; half-life [14]: 2.37 h; AUC [15]: 0.56 µg/mL/h; Vd [16]: 4.56 L/kg; clearance [17]: 30.3 mL/min/kg; minimal effective dose [2]: 2 mg/kg
